Positions of bridges follow the written chain, without caps; N, C: chain ends. Residues, ends and D or L forms follow the SMILES beside them.
Legend:
[1] = molecular target: T1, Sodium channel protein type 5 subunit alpha (Homo sapiens, UniProt Q14524); experiment: Inhibition of human Nav1.5 expressed in HEK293 cells assessed as inward peak current by ion-works quattro patch clamp electrophysiology method
How it was run: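 Stable HEK293 line expressing human NaV1.5, recorded by population patch clamp on the IonWorks Quattro.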

[2] = molecular target: Sodium channel protein type 9 subunit alpha (Homo sapiens, UniProt Q15858); experiment: Inhibition of human Nav1.7 expressed in HEK293 cells by whole cell patch clamp electrophysiology method
Sodium channel protein type 9 subunit alpha, sequence (Q15858 whole entry): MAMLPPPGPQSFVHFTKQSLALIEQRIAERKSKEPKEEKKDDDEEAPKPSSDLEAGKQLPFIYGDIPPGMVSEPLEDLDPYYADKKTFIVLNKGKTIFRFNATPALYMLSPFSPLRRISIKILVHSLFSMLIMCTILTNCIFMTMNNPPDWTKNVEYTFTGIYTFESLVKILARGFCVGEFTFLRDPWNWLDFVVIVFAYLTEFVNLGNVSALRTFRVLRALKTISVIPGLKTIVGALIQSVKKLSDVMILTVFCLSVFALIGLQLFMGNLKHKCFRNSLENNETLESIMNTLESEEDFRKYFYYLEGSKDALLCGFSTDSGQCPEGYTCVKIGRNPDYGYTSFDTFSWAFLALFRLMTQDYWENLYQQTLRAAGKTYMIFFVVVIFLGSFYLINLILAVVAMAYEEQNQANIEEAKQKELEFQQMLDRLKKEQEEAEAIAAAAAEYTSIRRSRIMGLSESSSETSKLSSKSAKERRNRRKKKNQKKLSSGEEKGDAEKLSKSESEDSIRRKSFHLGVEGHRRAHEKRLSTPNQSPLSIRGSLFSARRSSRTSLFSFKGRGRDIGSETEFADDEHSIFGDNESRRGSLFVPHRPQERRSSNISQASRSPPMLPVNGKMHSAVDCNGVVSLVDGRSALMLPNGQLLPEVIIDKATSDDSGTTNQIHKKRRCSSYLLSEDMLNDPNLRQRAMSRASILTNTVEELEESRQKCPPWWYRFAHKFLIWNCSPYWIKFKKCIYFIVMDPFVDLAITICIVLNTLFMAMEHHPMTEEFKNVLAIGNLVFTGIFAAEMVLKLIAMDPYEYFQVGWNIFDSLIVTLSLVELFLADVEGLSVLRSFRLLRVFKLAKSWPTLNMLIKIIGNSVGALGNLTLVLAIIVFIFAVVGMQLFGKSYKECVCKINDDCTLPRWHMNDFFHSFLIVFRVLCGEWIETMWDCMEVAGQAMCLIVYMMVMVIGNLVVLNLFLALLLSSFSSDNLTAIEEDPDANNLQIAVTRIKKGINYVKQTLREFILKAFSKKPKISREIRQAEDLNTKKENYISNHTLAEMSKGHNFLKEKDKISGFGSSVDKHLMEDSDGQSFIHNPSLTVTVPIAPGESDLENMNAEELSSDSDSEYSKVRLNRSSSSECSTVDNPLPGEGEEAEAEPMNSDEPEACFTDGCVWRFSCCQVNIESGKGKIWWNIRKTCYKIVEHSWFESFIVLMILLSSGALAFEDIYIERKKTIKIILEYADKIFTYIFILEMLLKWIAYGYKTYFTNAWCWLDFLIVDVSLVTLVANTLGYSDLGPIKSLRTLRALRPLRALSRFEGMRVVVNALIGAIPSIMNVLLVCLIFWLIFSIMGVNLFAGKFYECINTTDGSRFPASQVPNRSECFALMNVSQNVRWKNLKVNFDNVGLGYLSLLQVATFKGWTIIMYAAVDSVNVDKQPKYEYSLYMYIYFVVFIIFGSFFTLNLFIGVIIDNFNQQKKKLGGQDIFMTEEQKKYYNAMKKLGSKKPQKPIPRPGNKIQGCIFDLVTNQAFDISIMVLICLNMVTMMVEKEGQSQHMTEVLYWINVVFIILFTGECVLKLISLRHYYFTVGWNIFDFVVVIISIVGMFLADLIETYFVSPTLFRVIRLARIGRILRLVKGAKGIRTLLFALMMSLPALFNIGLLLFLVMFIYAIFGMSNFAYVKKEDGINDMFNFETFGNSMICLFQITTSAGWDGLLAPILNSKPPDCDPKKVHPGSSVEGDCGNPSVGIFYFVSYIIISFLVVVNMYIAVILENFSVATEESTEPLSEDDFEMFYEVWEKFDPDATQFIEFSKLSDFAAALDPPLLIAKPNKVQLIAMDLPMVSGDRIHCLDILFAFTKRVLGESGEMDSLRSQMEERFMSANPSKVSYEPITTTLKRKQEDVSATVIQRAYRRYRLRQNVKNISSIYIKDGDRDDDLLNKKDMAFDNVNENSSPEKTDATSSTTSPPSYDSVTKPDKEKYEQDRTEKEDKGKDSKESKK

[3] = molecular target: T1, Sodium channel protein type 5 subunit alpha; experiment: Inhibition of human Nav1.5 expressed in HEK293 cells by whole cell patch clamp electrophysiology method
How it was run: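 Stable HEK293 line expressing human NaV1.5. Peptides were used only at >95% purity with the correct m/z, and were quantified by chemiluminescent nitrogen detection against a caffeine standard curve.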

T1 sequence (Q14524 whole entry): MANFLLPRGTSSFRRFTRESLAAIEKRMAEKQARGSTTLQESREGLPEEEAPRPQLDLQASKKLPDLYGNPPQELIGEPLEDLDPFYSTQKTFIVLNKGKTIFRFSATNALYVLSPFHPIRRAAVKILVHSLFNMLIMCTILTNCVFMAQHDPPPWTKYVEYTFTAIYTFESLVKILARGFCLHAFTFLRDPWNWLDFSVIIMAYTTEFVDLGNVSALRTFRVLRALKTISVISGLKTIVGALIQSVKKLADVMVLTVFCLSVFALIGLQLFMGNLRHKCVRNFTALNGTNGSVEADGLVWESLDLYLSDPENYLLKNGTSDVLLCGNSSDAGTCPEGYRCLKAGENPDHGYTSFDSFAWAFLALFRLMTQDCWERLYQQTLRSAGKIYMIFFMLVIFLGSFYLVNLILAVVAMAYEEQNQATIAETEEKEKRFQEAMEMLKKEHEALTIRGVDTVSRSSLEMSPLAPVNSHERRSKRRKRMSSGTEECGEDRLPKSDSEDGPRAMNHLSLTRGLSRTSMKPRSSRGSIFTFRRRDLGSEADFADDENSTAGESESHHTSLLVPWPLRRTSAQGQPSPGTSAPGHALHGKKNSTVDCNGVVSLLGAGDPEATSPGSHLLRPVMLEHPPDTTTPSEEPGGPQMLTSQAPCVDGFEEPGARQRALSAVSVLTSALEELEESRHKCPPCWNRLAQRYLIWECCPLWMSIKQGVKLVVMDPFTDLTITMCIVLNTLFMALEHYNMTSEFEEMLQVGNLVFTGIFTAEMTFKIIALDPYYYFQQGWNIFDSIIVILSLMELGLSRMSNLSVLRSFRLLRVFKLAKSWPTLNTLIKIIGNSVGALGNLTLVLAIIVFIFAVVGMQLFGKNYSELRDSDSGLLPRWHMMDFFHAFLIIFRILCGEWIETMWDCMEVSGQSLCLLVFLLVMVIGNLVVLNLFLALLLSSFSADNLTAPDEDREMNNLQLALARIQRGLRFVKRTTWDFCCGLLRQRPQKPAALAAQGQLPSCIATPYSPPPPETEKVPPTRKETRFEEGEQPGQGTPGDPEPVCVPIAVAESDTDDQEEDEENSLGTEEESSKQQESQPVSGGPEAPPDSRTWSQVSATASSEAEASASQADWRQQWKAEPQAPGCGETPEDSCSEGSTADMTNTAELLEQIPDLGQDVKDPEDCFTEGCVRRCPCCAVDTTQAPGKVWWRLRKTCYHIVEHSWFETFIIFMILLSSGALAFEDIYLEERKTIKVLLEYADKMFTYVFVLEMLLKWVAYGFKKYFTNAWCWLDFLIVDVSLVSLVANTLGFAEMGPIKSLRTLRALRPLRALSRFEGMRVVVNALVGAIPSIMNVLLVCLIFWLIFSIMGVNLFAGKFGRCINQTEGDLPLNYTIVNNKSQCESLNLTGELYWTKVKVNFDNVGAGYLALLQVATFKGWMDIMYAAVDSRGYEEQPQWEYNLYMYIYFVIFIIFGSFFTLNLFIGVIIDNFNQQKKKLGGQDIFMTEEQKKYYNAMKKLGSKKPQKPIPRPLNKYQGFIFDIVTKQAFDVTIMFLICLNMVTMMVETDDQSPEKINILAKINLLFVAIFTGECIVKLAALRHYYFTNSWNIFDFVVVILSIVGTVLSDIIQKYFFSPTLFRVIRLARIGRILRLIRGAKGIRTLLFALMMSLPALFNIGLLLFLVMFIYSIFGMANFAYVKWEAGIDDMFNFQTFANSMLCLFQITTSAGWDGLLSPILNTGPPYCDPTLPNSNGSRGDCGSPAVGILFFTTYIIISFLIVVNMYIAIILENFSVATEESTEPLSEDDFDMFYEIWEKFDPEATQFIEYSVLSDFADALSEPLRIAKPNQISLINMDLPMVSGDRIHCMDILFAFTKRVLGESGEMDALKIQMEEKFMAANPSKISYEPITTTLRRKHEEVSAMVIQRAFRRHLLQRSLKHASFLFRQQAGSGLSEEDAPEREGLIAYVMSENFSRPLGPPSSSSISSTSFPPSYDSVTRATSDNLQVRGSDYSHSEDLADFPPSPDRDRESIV

| SMILES | IC50 [1] [nM] | IC50 [2] [nM] | IC50 [3] [nM] |
| --- | --- | --- | --- |
| CC[C@H](C)[C@@H]1NC(=O)[C@@H]2CSSC[C@@H]3NC(=O)[C@H](C(C)C)NC(=O)[C@H](CC(C)C)NC(=O)[C@H](CC(N)=O)NC(=O)[C@@H]4CCCN4C(=O)[C@H](CCCNC(=N)N)NC(=O)[C@H](CSSC[C@H](NC(=O)[C@@H](N)CC(=O)O)C(=O)N[C@@H](CCC(=O)O)C(=O)NCC(=O)N[C@@H](Cc4ccccc4)C(=O)N[C@@H](CCSC)C(=O)N[C@@H](CCCNC(=N)N)C(=O)N[C@@H](CCCCN)C(=O)N2)NC(=O)[C@H](CSSC[C@@H](C(=O)N[C@@H](CCCCN)C(=O)N[C@@H](Cc2ccc(O)cc2)C(=O)N[C@H](C(=O)N[C@@H](Cc2ccccc2)C(N)=O)C(C)C)NC(=O)[C@H](Cc2c[nH]c4ccccc24)NC(=O)[C@H](CCCCN)NC(=O)[C@H](Cc2cnc[nH]2)NC(=O)[C@H]([C@@H](C)O)NC(=O)[C@H](CCCNC(=N)N)NC(=O)[C@H](CO)NC3=O)NC(=O)[C@H](CCCCN)NC(=O)[C@H](CC(=O)O)NC(=O)[C@H](CC(N)=O)NC(=O)[C@H](CC(=O)O)NC(=O)[C@@H]2CCCN2C1=O (H-DCEGFMRKCIPDNDKCCRPNLVCSRTHKWCKYVF-NH2; disulfide 2-17, 9-23, 16-30) | > 5000 | – | – |
| CC[C@H](C)[C@@H]1NC(=O)[C@@H]2CSSC[C@@H]3NC(=O)[C@H](C(C)C)NC(=O)[C@H](CC(C)C)NC(=O)[C@H](CC(N)=O)NC(=O)[C@@H]4CCCN4C(=O)[C@H](CCCNC(=N)N)NC(=O)[C@H](CSSC[C@H](NC(=O)[C@@H](N)CC(=O)O)C(=O)N[C@@H](CC(C)C)C(=O)NCC(=O)N[C@@H](Cc4ccccc4)C(=O)N[C@@H](CCSC)C(=O)N[C@@H](CCCNC(=N)N)C(=O)N[C@@H](CCCCN)C(=O)N2)NC(=O)[C@H](CSSC[C@@H](C(=O)N[C@@H](CCCCN)C(=O)N[C@@H](Cc2ccc(O)cc2)C(=O)N[C@H](C(=O)N[C@@H](Cc2ccccc2)C(=O)N[C@@H](Cc2c[nH]c4ccccc24)C(N)=O)C(C)C)NC(=O)[C@H](Cc2c[nH]c4ccccc24)NC(=O)[C@H](CCCCN)NC(=O)[C@H](Cc2c[nH]cn2)NC(=O)[C@H]([C@@H](C)O)NC(=O)[C@H](CCCNC(=N)N)NC(=O)[C@H](CO)NC3=O)NC(=O)[C@H](CCCCN)NC(=O)[C@H](CC(=O)O)NC(=O)[C@H](CC(N)=O)NC(=O)[C@H](CC(=O)O)NC(=O)[C@@H]2CCCN2C1=O | > 5000 | 10 | 2700 |

Source: BindingDB's records for doi:10.1021/acs.jmedchem.5b01947 (Amgen, 2016)
